Data reported in the M2OR odorant receptor database.

How the values were obtained:
Conditions in all cases: stereoisomer not certain
OR10H4 (Homo sapiens) = target: T1, OR10H4 (Homo sapiens) (UniProt Q8NGA5)
T1 sequence (whole entry): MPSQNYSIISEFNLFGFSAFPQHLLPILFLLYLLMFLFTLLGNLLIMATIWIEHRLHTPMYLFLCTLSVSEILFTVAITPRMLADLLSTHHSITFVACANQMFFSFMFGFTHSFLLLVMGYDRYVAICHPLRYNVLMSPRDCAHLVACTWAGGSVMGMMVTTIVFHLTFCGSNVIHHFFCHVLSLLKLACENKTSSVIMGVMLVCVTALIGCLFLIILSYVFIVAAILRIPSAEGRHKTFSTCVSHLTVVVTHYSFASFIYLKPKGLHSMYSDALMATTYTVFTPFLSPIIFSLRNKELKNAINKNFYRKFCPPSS
Method in brief: (§1)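 Each receptor–molecule pair is labelled responsive or non-responsive (inactive) according to whether the original authors judged the measured signal statistically different from baseline. The data were taken from the main text and supplementary material of published papers and checked for typos and inconsistencies. Assay methods differed by source, with transient luciferase assays in mammalian cell lines being common.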

OR10H5 (Homo sapiens) = target: T2, OR10H5 (Homo sapiens) (UniProt Q8NGA6)
T2 sequence (whole entry): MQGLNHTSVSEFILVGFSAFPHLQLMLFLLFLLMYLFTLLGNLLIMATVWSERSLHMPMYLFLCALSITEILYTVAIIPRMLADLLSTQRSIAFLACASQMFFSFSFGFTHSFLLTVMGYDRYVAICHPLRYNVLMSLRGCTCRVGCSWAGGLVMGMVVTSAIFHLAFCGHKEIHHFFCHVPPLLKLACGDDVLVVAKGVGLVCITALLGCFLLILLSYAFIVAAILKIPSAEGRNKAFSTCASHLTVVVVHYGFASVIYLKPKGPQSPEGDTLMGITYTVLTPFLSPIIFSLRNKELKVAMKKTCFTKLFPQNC
Method in brief: as §1

OR10J1 (Homo sapiens) = target: T3, OR10J1 (Homo sapiens) (UniProt P30954)
T3 sequence (whole entry): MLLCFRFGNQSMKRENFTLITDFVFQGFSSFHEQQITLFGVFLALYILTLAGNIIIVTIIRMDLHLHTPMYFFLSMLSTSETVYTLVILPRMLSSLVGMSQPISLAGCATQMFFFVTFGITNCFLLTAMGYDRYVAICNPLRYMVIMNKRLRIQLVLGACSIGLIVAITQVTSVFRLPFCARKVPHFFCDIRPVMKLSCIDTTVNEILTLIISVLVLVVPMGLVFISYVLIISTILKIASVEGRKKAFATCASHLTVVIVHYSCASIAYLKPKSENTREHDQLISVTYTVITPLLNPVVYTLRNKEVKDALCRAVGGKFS
Method in brief: as §1

OR10J3 (Homo sapiens) = target: T4, OR10J3 (Homo sapiens) (UniProt Q5JRS4)
T4 sequence (whole entry): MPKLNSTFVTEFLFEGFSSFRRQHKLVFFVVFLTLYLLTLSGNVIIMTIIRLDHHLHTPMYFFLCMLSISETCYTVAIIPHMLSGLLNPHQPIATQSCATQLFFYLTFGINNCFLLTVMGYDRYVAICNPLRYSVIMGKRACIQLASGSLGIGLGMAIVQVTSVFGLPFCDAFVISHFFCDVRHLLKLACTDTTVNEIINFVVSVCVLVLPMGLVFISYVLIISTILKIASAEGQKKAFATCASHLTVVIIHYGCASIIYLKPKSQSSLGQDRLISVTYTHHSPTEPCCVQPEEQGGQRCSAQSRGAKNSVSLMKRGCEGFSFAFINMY
Method in brief: as §1

OR10J5 (Homo sapiens) = target: T5, OR10J5 (Homo sapiens) (UniProt Q8NHC4)
T5 sequence (whole entry): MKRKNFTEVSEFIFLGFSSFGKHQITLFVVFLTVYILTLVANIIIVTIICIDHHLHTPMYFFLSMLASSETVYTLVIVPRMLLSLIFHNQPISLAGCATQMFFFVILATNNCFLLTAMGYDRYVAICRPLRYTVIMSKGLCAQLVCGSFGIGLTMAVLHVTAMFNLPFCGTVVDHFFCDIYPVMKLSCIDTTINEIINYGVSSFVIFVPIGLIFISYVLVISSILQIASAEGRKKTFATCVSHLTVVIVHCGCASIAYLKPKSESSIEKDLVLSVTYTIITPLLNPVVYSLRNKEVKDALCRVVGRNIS
Method in brief: as §1

OR10K1 (Homo sapiens) = target: T6, OR10K1 (Homo sapiens) (UniProt Q8NGX5)
T6 sequence (whole entry): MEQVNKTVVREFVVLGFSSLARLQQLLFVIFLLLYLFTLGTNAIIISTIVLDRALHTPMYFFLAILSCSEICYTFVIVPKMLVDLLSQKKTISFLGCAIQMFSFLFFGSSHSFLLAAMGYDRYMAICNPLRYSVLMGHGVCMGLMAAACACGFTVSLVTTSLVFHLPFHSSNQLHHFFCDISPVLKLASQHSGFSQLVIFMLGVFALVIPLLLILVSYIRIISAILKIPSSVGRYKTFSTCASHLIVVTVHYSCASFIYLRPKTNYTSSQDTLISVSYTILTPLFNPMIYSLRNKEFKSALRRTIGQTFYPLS
Method in brief: as §1

OR10K2 (Homo sapiens) = target: T7, OR10K2 (Homo sapiens) (UniProt Q6IF99)
T7 sequence (whole entry): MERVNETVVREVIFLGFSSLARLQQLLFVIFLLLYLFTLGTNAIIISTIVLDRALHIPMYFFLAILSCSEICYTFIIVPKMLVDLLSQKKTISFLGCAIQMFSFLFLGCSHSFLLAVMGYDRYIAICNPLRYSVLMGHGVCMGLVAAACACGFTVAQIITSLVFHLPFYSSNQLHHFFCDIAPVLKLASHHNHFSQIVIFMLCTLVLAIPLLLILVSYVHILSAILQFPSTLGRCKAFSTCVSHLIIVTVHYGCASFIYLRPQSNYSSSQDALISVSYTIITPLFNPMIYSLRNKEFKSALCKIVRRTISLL
Method in brief: as §1

OR10P1 (Homo sapiens) = target: T8, OR10P1 (Homo sapiens) (UniProt Q8NGE3)
T8 sequence (whole entry): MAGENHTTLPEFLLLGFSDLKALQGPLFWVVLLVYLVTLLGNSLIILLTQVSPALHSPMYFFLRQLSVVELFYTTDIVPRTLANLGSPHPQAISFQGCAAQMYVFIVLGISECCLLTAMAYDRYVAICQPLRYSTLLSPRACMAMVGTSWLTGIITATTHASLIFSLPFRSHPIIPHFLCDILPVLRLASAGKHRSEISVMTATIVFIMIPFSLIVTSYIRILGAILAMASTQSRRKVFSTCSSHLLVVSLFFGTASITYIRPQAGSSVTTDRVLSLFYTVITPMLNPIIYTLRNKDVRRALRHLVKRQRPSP
Method in brief: as §1

OR10Q1 (Homo sapiens) = target: T9, OR10Q1 (Homo sapiens) (UniProt Q8NGQ4)
T9 sequence (whole entry): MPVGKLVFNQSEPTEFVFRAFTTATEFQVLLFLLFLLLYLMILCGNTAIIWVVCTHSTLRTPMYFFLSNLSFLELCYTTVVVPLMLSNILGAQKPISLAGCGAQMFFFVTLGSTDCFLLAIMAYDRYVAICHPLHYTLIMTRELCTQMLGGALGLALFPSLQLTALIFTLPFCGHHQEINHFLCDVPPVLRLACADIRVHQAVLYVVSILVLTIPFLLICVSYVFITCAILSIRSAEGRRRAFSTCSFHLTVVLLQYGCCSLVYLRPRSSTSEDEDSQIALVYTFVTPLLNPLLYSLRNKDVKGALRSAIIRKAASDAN
Method in brief: as §1

Measured: odorant receptor agonist call

CCCCCC(S)C(C)CO (centres undefined)
inactive: all assays above
